# Experimental data as given in paper PMC5823510 (Journal of the American Chemical Society, 2018).
# Legend:
# [1] = molecular target: OGG1 activity in HeLa cell lysates (Homo sapiens, UniProt O15527); assay: Inhibition of OGG1 activity in HeLa cell lysate; type: biochemical; conditions: 0.5 μM, measured at 20 h
# Summary of the method: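 Cells were grown 48 h to confluence in DMEM with 10% FBS. Cytoplasmic fractions came from hypotonic swelling and needle lysis; nucleoplasmic fractions from 0.42 M NaCl extraction. The two were mixed 2:1. Each reaction held 100 ng/µL total protein, 2 µM pOGR1 fluorogenic probe, 10 mM MgCl2 and test compound at 0.5 μM, and ran […] at 37 °C. Fluorescence was read at 460 nm (excitation 355 nm).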
# [2] = molecular target: T1, SMUG1 (single-strand selective monofunctional uracil DNA glycosylase) (Homo sapiens, UniProt Q53HV7); assay: Enzyme selectivity screen, SMUG1; type: biochemical; conditions: 20 μM
# T1 sequence (Q53HV7 1-270): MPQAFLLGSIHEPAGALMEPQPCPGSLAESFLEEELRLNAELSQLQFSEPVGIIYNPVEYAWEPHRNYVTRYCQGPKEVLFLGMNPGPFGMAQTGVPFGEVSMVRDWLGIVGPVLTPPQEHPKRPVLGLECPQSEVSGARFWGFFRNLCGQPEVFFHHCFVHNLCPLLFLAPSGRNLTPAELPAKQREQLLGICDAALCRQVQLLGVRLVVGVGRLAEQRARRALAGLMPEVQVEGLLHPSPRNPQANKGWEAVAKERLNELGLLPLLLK
# [3] = molecular target: Recombinant His-tagged OGG1 (Homo sapiens, UniProt O15527); assay: Surface plasmon resonance; type: binding; conditions: Biacore 8K, 1:3 dilution series, highest concentration 4 μM
# Recombinant His-tagged OGG1, sequence (O15527 whole entry): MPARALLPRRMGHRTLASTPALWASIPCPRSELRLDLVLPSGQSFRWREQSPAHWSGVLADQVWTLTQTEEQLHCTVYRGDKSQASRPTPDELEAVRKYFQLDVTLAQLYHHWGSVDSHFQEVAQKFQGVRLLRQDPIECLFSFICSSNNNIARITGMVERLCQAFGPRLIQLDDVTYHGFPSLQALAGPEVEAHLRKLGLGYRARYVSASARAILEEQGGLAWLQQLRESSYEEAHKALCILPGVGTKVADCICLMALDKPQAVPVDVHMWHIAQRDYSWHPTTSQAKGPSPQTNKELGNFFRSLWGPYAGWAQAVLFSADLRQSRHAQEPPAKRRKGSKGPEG
# HeLa cells = assay: Toxicity via MTT assay, HeLa; type: cell-based, human
# Summary of the method: (§1)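 HEK293T cells (1.6×10^4/well, pre-grown 30 h) or HeLa cells (1.2×10^4/well, pre-grown 16 h) were cultured in DMEM with 10% FBS. They were exposed 24 h at 37 °C to test compound at 10 nM–100 μM, with 5% DMSO at 100 μM and 1% DMSO otherwise; medium-only and DMSO-matched controls were included. MTT was added at 0.5 mg/mL final, followed by 20 h solubilisation and absorbance reading at 550 and 650 nm.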
# hOGG1 [4] = molecular target: T2, hOGG1 (Homo sapiens, UniProt O15527); assay: Michaelis–Menten kinetics of hOGG1 with OGR1 probe; type: biochemical
# T2 sequence (O15527 whole entry): as above
# Summary of the method: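 Recombinant hOGG1 (100 nM) was preincubated 15 min at 37 °C in NEBuffer 4 (pH 7.9) with BSA, without or with test compound (200 nM or 2 μM). OGR1 fluorogenic substrate was added at 0.8–10 μM and fluorescence read at 460 nm (excitation 355 nm). Initial rates over 10 min gave Michaelis–Menten curves and Lineweaver–Burk plots, yielding Km and Vmax; kcat = Vmax/[enzyme].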
# [5] = molecular target: MTH1 (human MutT Homolog 1) (Homo sapiens, UniProt P36639); assay: Enzyme selectivity screen, MTH1; type: biochemical; conditions: 20 μM
# OGG1 in HeLa cells = OGG1 in HeLa cells (Homo sapiens, UniProt O15527); assay: Detection of 8-OG; type: cell-based; conditions: 0.5 μM, 24 h, LC/MS-MS
# OGG1 in HeLa cells, sequence (O15527 whole entry): as above
# Summary of the method: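 HeLa cells were seeded at 2×10^6 per 10 cm dish in DMEM with 10% FBS and grown 12 h. They were then exposed 24 h at 37 °C to test compound at 5 or 0.5 μM, with compound-containing medium renewed every 6 h. Controls were untreated cells and H2O2 (0.5 mM) plus CrCl3 (0.3 mM). DNA (5 µg) was digested to nucleosides, and 8-oxodG was quantified by LC-MS/MS with 15N-labelled internal standards and normalised to dG.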
# Caco-2 (clone C2BBel) = assay: CACO-2 permeability assay; type: in vitro ADME; conditions: for Papp avg: average; for Papp R1: replicate R1
# hOGG1 [6] = molecular target: T2, hOGG1; assay: OGG1 inhibitor assay with fluorogenic OGR1 probe; type: biochemical
# [7] = tested on: dUTPase (deoxyuridine 5′-triphosphate nucleotidohydrolase); assay: Enzyme selectivity screen, dUTPase; type: biochemical; conditions: 20 μM
# [8] = molecular target: T3, hABH2 (human AlkB Homolog 2) (Homo sapiens, UniProt Q6NS38); assay: Enzyme selectivity screen, hABH2; type: biochemical; conditions: 20 μM
# T3 sequence (Q6NS38 1-261): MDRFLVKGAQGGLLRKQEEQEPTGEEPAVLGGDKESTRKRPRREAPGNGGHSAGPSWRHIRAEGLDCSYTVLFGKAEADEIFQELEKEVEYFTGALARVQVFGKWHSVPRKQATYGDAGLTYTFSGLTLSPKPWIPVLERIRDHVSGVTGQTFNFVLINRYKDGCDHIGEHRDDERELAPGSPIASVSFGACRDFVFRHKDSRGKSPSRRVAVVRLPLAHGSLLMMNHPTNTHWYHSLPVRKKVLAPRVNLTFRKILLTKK
# [9] = molecular target: T4, hABH3 (human AlkB Homolog 3) (Homo sapiens, UniProt Q96Q83); assay: Enzyme selectivity screen, hABH3; type: biochemical; conditions: 20 μM
# T4 sequence (Q96Q83 1-286): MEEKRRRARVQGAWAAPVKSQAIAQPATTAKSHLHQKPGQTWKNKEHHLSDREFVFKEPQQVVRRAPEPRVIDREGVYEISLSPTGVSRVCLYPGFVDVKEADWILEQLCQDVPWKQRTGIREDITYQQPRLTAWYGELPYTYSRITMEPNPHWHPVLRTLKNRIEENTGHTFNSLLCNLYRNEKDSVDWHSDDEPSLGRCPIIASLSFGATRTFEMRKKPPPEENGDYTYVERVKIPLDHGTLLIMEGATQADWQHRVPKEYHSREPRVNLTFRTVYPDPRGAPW
# HEK293T cells = assay: Toxicity via MTT assay, HEK293T; type: cell-based, human
# Summary of the method: as §1
# [10] = molecular target: OGG1 activity in MCF-7 cell lysates (Homo sapiens, UniProt O15527); assay: Inhibition of OGG1 activity in MCF-7 cell lysate; type: biochemical; conditions: MCF-7 lysate, 0.5 μM, measured at 20 h
# OGG1 activity in MCF-7 cell lysates, sequence (O15527 whole entry): as the sequence (O15527 whole entry) above
# [11] = molecular target: NUDT16 (nucleoside diphosphate-linked moiety X-type motif 16) (Homo sapiens, UniProt Q96DE0); assay: Enzyme selectivity screen, NUDT16; type: biochemical; conditions: 20 μM
# NUDT16 (nucleoside diphosphate-linked moiety X-type motif 16), sequence (Q96DE0 whole entry, species assumed): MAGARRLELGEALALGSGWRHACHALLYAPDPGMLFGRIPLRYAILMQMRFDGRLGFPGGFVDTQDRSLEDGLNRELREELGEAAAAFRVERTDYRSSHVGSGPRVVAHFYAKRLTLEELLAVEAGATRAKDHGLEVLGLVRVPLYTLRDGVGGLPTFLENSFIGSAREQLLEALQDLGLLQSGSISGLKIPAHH
# OGG1 activity in HeLa cell lysates, sequence (O15527 whole entry): as the sequence (O15527 whole entry) above
smiles,measurement,setting,value
NC(=O)c1cccc(-c2ccc(S(=O)(=O)Nc3ccc4c(c3)N(C(=O)C3CC3)CCC4)cc2)c1 [Compound 41],inhibition of probe signal,[1],64%
same,activity against SMUG1,[2],low or negligible
same,Kd (1:1 kinetic and steady-state models),[3],consistent with IC50 of the biochemical assay
same,toxicity at 10 μM,"HeLa cells; HeLa (one of two human cell lines), 10 μM",no toxicity
same,cytotoxicity (MTT),"HeLa cells; HeLa, 10 nM to 10 μM, 24 h",little or no cytotoxicity
same,apparent toxicity (MTT),"HeLa cells; HeLa, 100 μM, 24 h",30–50%
same,mode of inhibition,"hOGG1 [4]; Lineweaver–Burk analysis, 200 nM and 2 μM",competitive inhibitor
same,kcat,hOGG1 [4]; with 200 nM 41,0.040 s⁻¹
same,kcat,hOGG1 [4]; with 2 μM 41,0.057 s⁻¹
same,activity against MTH1,[5],low or negligible
same,increase of 8-oxodG levels in DNA relative to mock-treated controls,OGG1 in HeLa cells,25%
same,recovery,Caco-2 (clone C2BBel); A-to-B,65%
same,Papp avg,Caco-2 (clone C2BBel); A-to-B,12.5 ×10⁻⁶ cm/s
same,Papp R1,Caco-2 (clone C2BBel); A-to-B,14.2 ×10⁻⁶ cm/s
same,recovery,Caco-2 (clone C2BBel); B-to-A,79%
same,efflux ratio,Caco-2 (clone C2BBel); B-to-A / A-to-B,6.2
same,Papp avg,Caco-2 (clone C2BBel); B-to-A,77.4 ×10⁻⁶ cm/s
same,Papp R1,Caco-2 (clone C2BBel); B-to-A,63.5 ×10⁻⁶ cm/s
same,"Enzyme activity, % of control at 2 μM","hOGG1 [6]; 2 μM compound, initial rate (first 12 min)",4.8 % of control
same,IC50,"hOGG1 [6]; OGR1 assay, initial rates method",59 nM
same,"Enzyme activity, % of control at 200 μM (third column of Table 5)","hOGG1 [6]; head of Table 5 c4 prints 200 μM, initial rate (first 12 min)",39 ±2.5 % of control
same,activity against dUTPase,[7],low or negligible
same,activity against hABH2,[8],low or negligible
same,activity against hABH3,[9],low or negligible
same,toxicity at 10 μM,"HEK293T cells; HEK293T (one of two human cell lines), 10 μM",no toxicity
same,cytotoxicity (MTT),"HEK293T cells; HEK293T, 10 nM to 10 μM, 24 h",little or no cytotoxicity
same,apparent toxicity (MTT),"HEK293T cells; HEK293T, 100 μM, 24 h",30–50%
same,inhibition of probe signal,[10],95%
same,activity against NUDT16,[11],low or negligible
